Assay results as given in ChEMBL document CHEMBL4033643, “Synthesis and in vitro antitumour activity of crassalactone D, its stereoisomers and novel cinnamic ester derivatives” (Eur J Med Chem, 2017).
Activity calls are given as the source filed them. The calls are words filed in the database; no cut-off is given here.

Columns and labels:
K562 [1] = experiment: Cell cycle arrest in human K562 cells assessed as accumulation at sub G1 phase at IC50 after 72 hrs by propidium iodide staining based flow cytometry (reference value: 1.48%); type: functional
K562 [2] = experiment: Cell cycle arrest in human K562 cells assessed as total cell levels at M4 phase at IC50 after 72 hrs by propidium iodide staining based flow cytometry (reference value: 0.50%); type: functional
HeLa = experiment: Cytotoxicity against human HeLa cells assessed as reduction in cell viability after 72 hrs by MTT assay; type: functional, cell-based
K562 [3] = experiment: Induction of apoptosis in human K562 cells assessed as gated viable cells by Annexin V-FITC/propidium iodide staining based flow cytometry (reference value: 95.78%); type: functional
Raji = experiment: Cytotoxicity against human Raji cells assessed as reduction in cell viability after 72 hrs by MTT assay; type: functional, cell-based
K562 [4] = experiment: Induction of apoptosis in human K562 cells assessed as increase in caspase 3 expression level by Western blot analysis; type: functional, cell-based
Summary of the method: (§1)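 Western blot of treated K562 cells for Bcl-2, Bax, activated caspase 3 and cleaved PARP (85 kDa fragment). Blots developed by ECL, with band expression quantified by densitometry against an untreated control sample.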

K562 [5] = experiment: Induction of apoptosis in human K562 cells assessed as total viable cells by Annexin V-FITC/propidium iodide staining based flow cytometry (reference value: 92.45%); type: functional
K562 [6] = experiment: Induction of apoptosis in human K562 cells assessed as gated late apoptotic cells by Annexin V-FITC/propidium iodide staining based flow cytometry (reference value: 0.88%); type: functional
K562 [7] = experiment: Induction of apoptosis in human K562 cells assessed as gated early apoptotic cells by Annexin V-FITC/propidium iodide staining based flow cytometry (reference value: 3.18%); type: functional
K562 [8] = experiment: Induction of apoptosis in human K562 cells assessed as total late apoptotic cells by Annexin V-FITC/propidium iodide staining based flow cytometry (reference value: 0.77%); type: functional
K562 [9] = experiment: Induction of apoptosis in human K562 cells assessed as specific apoptosis by Annexin V-FITC/propidium iodide staining based flow cytometry; type: functional; parameters: concentration or dose not given beside the values
K562 [10] = experiment: Induction of apoptosis in human K562 cells assessed as total early apoptotic cells by Annexin V-FITC/propidium iodide staining based flow cytometry (reference value: 3.07%); type: functional
K562 [11] = experiment: Cell cycle arrest in human K562 cells assessed as accumulation at S phase at IC50 after 72 hrs by propidium iodide staining based flow cytometry (reference value: 41.03%); type: functional
K562 [12] = experiment: Induction of apoptosis in human K562 cells assessed as specific necrosis by Annexin V-FITC/propidium iodide staining based flow cytometry; type: functional; parameters: concentration or dose not given beside the values
K562 [13] = experiment: Induction of apoptosis in human K562 cells assessed as gated necrotic cells by Annexin V-FITC/propidium iodide staining based flow cytometry (reference value: 0.24%); type: functional
K562 [14] = experiment: Cell cycle arrest in human K562 cells assessed as accumulation at G0/G1 phase at IC50 after 72 hrs by propidium iodide staining based flow cytometry (reference value: 38.48%); type: functional
K562 [15] = experiment: Induction of apoptosis in human K562 cells assessed as increase in Bax expression level by Western blot analysis; type: functional, cell-based; summary of the method: as §1
MCF7 = experiment: Cytotoxicity against human MCF7 cells assessed as reduction in cell viability after 72 hrs by MTT assay; type: functional, cell-based; details: MCF7, 72 h
A549 = experiment: Cytotoxicity against human A549 cells assessed as reduction in cell viability after 72 hrs by MTT assay; type: functional, cell-based; details: A549, 72 h
K562 [16] = experiment: Cell cycle arrest in human K562 cells assessed as total cell levels at S phase at IC50 after 72 hrs by propidium iodide staining based flow cytometry (reference value: 36.49%); type: functional
Jurkat = experiment: Cytotoxicity against human Jurkat cells assessed as reduction in cell viability after 72 hrs by MTT assay; type: functional, cell-based
K562 [17] = experiment: Induction of apoptosis in human K562 cells assessed as increase in cleaved PARP expression level by Western blot analysis; type: functional, cell-based; summary of the method: as §1
K562 [18] = experiment: Cytotoxicity against human K562 cells assessed as reduction in cell viability after 72 hrs by MTT assay; type: functional, cell-based; details: K562, 72 h
K562 [19] = experiment: Induction of apoptosis in human K562 cells assessed as decrease in Bcl-2 expression level by Western blot analysis; type: functional, cell-based; summary of the method: as §1
MRC5 = experiment: Cytotoxicity against human MRC5 cells assessed as reduction in cell viability after 72 hrs by MTT assay; type: cell-based; details: MRC5, 72 h
K562 [20] = experiment: Induction of apoptosis in human K562 cells assessed as total necrotic cells by Annexin V-FITC/propidium iodide staining based flow cytometry (reference value: 0.23%); type: functional
K562 [21] = experiment: Cell cycle arrest in human K562 cells assessed as accumulation at G2/M phase at IC50 after 72 hrs by propidium iodide staining based flow cytometry (reference value: 19.01%); type: functional
K562 [22] = experiment: Cell cycle arrest in human K562 cells assessed as total cell levels at G0/G1 phase at IC50 after 72 hrs by propidium iodide staining based flow cytometry (reference value: 39.97%); type: functional
K562 [23] = experiment: Cell cycle arrest in human K562 cells assessed as total cell levels at G2/M phase at IC50 after 72 hrs by propidium iodide staining based flow cytometry (reference value: 14.31%); type: functional
HL-60 = experiment: Cytotoxicity against human HL60 cells assessed as reduction in cell viability after 72 hrs by MTT assay; type: functional, cell-based; details: HL-60, 72 h
MDA-MB-231 = experiment: Cytotoxicity against human MDA-MB-231 cells assessed as reduction in cell viability after 72 hrs by MTT assay; type: functional, cell-based; details: MDA-MB-231, 72 h

Structure (SMILES)	Activity (K562 [1])	Activity (K562 [2])	IC50 (HeLa)	Activity (K562 [3])	IC50 (Raji)	Activity (K562 [5])	Activity (K562 [6])	Activity (K562 [7])	Activity (K562 [8])	Activity (K562 [9])	Activity (K562 [10])	Activity (K562 [11])	Activity (K562 [12])	Activity (K562 [13])	Activity (K562 [14])	Activity (K562 [15])	IC50 (MCF7)	IC50 (A549)	Activity (K562 [16])	IC50 (Jurkat)	also measured
O=C1C=C[C@]2(C[C@H](OC(=O)/C=C/c3ccc([N+](=O)[O-])cc3)[C@@H](c3ccccc3)O2)O1	2.13%	1.93%	2.22 µM	94.55%	> 100 µM	92.65%	0.87%	3.86%	0.85%	0.75%	3.78%	28.04%	3.4%	0.72%	48.17%	Active	8.58 µM	45.4 µM	25.39%	31.2 µM	Activity (K562 [4]): inactive; Activity (K562 [17]): inactive; IC50 (K562 [18]): 5.64 µM; Activity (K562 [19]): inactive; IC50 (MRC5): > 100 µM; Activity (K562 [20]): 0.71%; Activity (K562 [21]): 21.66%; Activity (K562 [22]): 43.62%; Activity (K562 [23]): 20.35%; IC50 (HL-60): 2.24 µM; IC50 (MDA-MB-231): > 100 µM
O=C1C=C[C@]2(C[C@H](OC(=O)/C=C/c3ccccc3)[C@H](c3ccccc3)O2)O1	5.69%	4.73%	14.5 µM	15.4%	9.68 µM	12.29%	15.25%	67.26%	12.17%	81.79%	53.67%	38.09%	1.97%	2.09%	21.01%	Active	5.34 µM	1.02 µM	31.69%	5.63 µM	Activity (K562 [4]): inactive; Activity (K562 [17]): inactive; IC50 (K562 [18]): 4.62 µM; Activity (K562 [19]): Active; IC50 (MRC5): > 100 µM; Activity (K562 [20]): 1.67%; Activity (K562 [21]): 35.21%; Activity (K562 [22]): 17.87%; Activity (K562 [23]): 29.57%; IC50 (HL-60): 3.41 µM; IC50 (MDA-MB-231): 5.23 µM
O=C1C=C[C@]2(C[C@H](OC(=O)/C=C/c3ccc(F)cc3)[C@@H](c3ccccc3)O2)O1	2.02%	1.87%	6.12 µM	87.45%	34.1 µM	81.7%	1.85%	9.86%	1.73%	8.05%	9.21%	28.31%	3.28%	0.83%	40.27%	Active	9.65 µM	> 100 µM	26.82%	15.6 µM	IC50 (K562 [18]): 8.45 µM; Activity (K562 [19]): inactive; IC50 (MRC5): > 100 µM; Activity (K562 [20]): 0.78%; Activity (K562 [21]): 29.4%; Activity (K562 [22]): 37.36%; Activity (K562 [23]): 27.34%; IC50 (HL-60): 24.1 µM; IC50 (MDA-MB-231): > 100 µM
O=C1C=C[C@@]2(C[C@H](O)[C@H](c3ccccc3)O2)O1	1.1%	0.87%	4.61 µM	81.75%	2.69 µM	20.34%	7.48%	6.15%	1.86%	10.05%	1.53%	52.34%	0.67%	4.62%	28.98%	Active	1.97 µM	31.4 µM	50.77%	0.96 µM	IC50 (K562 [18]): 0.54 µM; Activity (K562 [19]): Active; IC50 (MRC5): > 100 µM; Activity (K562 [20]): 1.15%; Activity (K562 [21]): 17.58%; Activity (K562 [22]): 15.11%; Activity (K562 [23]): 13.99%; IC50 (HL-60): 0.19 µM; IC50 (MDA-MB-231): > 100 µM
O=C1C=C[C@@]2(C[C@H](OC(=O)/C=C/c3ccc(F)cc3)[C@@H](c3ccccc3)O2)O1	2.61%	2.31%	2.21 µM	91.63%	55.4 µM	88.51%	1.38%	6.46%	1.33%	4.02%	6.24%	33.71%	3.58%	0.54%	41.18%	Active	21.5 µM	25.5 µM	30.81%	22.2 µM	IC50 (K562 [18]): 1.05 µM; Activity (K562 [19]): Active; IC50 (MRC5): > 100 µM; Activity (K562 [20]): 0.52%; Activity (K562 [21]): 22.5%; Activity (K562 [22]): 36.51%; Activity (K562 [23]): 19.95%; IC50 (HL-60): 4.48 µM; IC50 (MDA-MB-231): > 100 µM
